Data set [1] can be described thus: Cytotoxicity against MDBK cells after 3 days by MTS/PMS assay. It counts as cell-based, Bos taurus. Particulars: cattle. An outline of the steps:
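MDBK cells seeded at 1 × 10^4 per well in MEM-FBS; serial compound dilutions added 24 h later (DMSO stocks 1 mg/mL). Cells proliferated 3 days at 37 °C. MTS/PMS was then added for 3 h at 37 °C and absorbance read at 490 nm. Viability is the percentage of untreated-cell absorbance. CC50 = 50% inhibition of proliferation, logarithmic interpolation from dose-response curves.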

For data set [2], the system named is Bovine viral diarrhea virus 1. Nature of the data set: Antiviral activity against bovine viral diarrhoea virus type-1 NADL in MDBK cells assessed as inhibition of virus-induced cytopathic effect. It counts as functional, organism-based. Particulars: Bovine viral diarrhea virus isolates and strains. A digest of the protocol: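 MDBK cells seeded at 1 × 10^4 per well in MEM-FBS, 24 h at 37 °C, 5% CO2; medium replaced with serial compound dilutions (DMSO stocks 1 mg/mL), then BVDV inoculum giving >80% CPE by 3 days at 37 °C. Uninfected and virus-only controls on each plate. Read-out is MTS/PMS in MEM-DHS, absorbance 490 nm. EC50 = 50% protection against CPE, logarithmic interpolation from dose-response curves.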
On the technique in general: Cytopathic effects are the visible damage that an infection or toxin causes in cultured cells.

Data set [3] is described as follows: Selectivity index, ratio of CC50 for MDBK cells to EC50 for bovine viral diarrhoea virus type-1 NADL. In kind it is toxicity, cell-based. Particulars: cattle, read-out: Ratio CC50/EC50. An outline of the steps:
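Ratio of CC50 to EC50. CC50 comes from a 3-day MTS/PMS proliferation assay on MDBK cells. EC50 comes from protection of MDBK cells against NADL-strain cytopathic effect after 3 days, read by MTS/PMS at 490 nm. Both values were derived by logarithmic interpolation from dose-response curves.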

Data set [4] has as its system Poliovirus 1. Nature of the data set: Antiviral activity against poliovirus type-1 Sabin. It counts as functional, organism-based. Particulars: Enterovirus C.
The test system of data set [5] is Human immunodeficiency virus 1. The data set can be described thus: Antiviral activity against HIV1. In kind it is functional, organism-based.
For data set [6], the system named is Vesicular stomatitis virus. Nature of the data set: Antiviral activity against Vesicular stomatitis virus type-1 Indiana. It counts as functional, organism-based.
The test system of data set [7] is Human alphaherpesvirus 1. Nature of the data set: Antiviral activity against HSV1 F. In kind it is functional, organism-based. Particulars: Human alphaherpesvirus 1, F.

Broadly, the CC50 is the concentration that lowers cell viability or growth by half. Low values mean greater toxicity to the cells, high ones lower toxicity to the cells. By EC50 is commonly meant the concentration needed to bring the measured effect to its halfway point.

Take `COc1ccc2c(c1)CC/C2=N\NC(N)=S`: in data set [1], the CC50 at 72 h worked out at 149 µM. In data set [2], the EC50 was 18.8 µM. For the same compound, the selectivity ratio in data set [3] stood at 7.93.
For `Cc1cc(C)c2c(c1Br)CC/C2=N\NC(N)=S` the same measures were 139 µM, 8.94 µM and 15.5.
Taken in the same sequence, the figures for `COc1ccc2c(c1OC)CC/C2=N\NC(N)=S` were 141 µM, 11.5 µM and 12.2.
In data set [1], `Cc1ccc2c(c1)CC/C2=N\NC(N)=S` showed a 50% cytotoxic concentration (CC50) at 72 h of 130 µM. In addition, the concentration for a half-maximal effect (EC50) in data set [2] turned out to be 6.48 µM. Also, the selectivity ratio in data set [3] worked out at 20.1.
As to `Cc1cc2c(c(C)c1Cl)/C(=N/NC(N)=S)CC2`, in data set [1], the CC50 at 72 h was 80.7 µM. In addition, in data set [2], the EC50 is 7.4 µM. In addition, the selectivity ratio in data set [3] came out at 10.9.
Taken in the same sequence, the figures for `Cc1cc2c(c(C)c1Cl)CC/C2=N\NC(N)=S` were 72.5 µM, over 11.1 µM and under 6.53.
For the compound `COc1ccc2c(c1)/C(=N/NC(N)=S)CC2`, the CC50 at 72 h in data set [1] was found to be 106 µM. Further, the EC50 in data set [2] was found to be 26 µM. In addition, in data set [3], the selectivity ratio amounted to 4.09.
Consider `Cc1cccc2c1CC/C2=N\NC(N)=S`, for which, in data set [1], the CC50 at 72 h was 165 µM. Besides, in data set [2], the concentration for a half-maximal effect (EC50) is 8.13 µM. In addition, the selectivity ratio in data set [3] stood at 20.3.
In data set [1], `NC(=S)N/N=C1\CCc2cc(Br)ccc21` displayed a CC50 at 72 h of over 15 µM. Moreover, the EC50 in data set [2] amounted to 1.81 µM. For the same compound, the selectivity ratio in data set [3] was over 8.29.
Taken in the same sequence, the figures for `NC(=S)N/N=C1\CCc2ccccc21` were 156 µM, 18.1 µM and 8.6.
For the compound `Cc1cc(C)c2c(c1)CC/C2=N\NC(N)=S`, in data set [1], half-maximal cytotoxicity (CC50 at 72 h) was put at 51.7 µM.
On to `NC(=S)N/N=C1\CCc2cc(Cl)ccc21`, for which, in data set [1], the cytotoxic concentration (CC50) at 72 h was over 27 µM. In addition, the EC50 in data set [2] is 8.8 µM. Moreover, in data set [3], the selectivity ratio is over 3.07.
As to `NC(=O)c1ncn([C@@H]2O[C@H](CO)[C@@H](O)[C@H]2O)n1` [RIBAVIRIN], the CC50 at 72 h in data set [1] stood at 54 µM. For the same compound, the concentration giving a half-maximal response (EC50) in data set [2] was 4.62 µM.
As to `COc1cccc2c1CC/C2=N\NC(N)=S`, in data set [1], half-maximal cytotoxicity (CC50 at 72 h) was put at 822 µM. For the same compound, the half-maximal effective concentration (EC50) in data set [2] was 242 µM. Moreover, the selectivity ratio in data set [3] was determined as 3.39.
Take `COc1cc2c(cc1OC)/C(=N/NC(N)=S)CC2`: in data set [1], the CC50 at 72 h was 140 µM. The EC50 in data set [2] is 1.75 µM; in data set [4], 64 µM; in data set [5] it was over 38 µM; in data set [6], over 75.5 µM; in data set [7] it was over 64 µM. For the same compound, the selectivity ratio in data set [3] was 80.3.

Source of the values: ChEMBL document CHEMBL1140965, “New 1-indanone thiosemicarbazone derivatives active against BVDV” (Eur J Med Chem, 2008).
